Results from different studies.
Protocols differ between the studies behind these lines.
Target: Tyrosine-protein kinase Fyn (FYN, Homo sapiens, UniProt P06241)

Cc1nc(Cc2cccc(C(F)(F)F)c2)sc1-c1ccc(C(N)=O)nc1  remaining binding (cell-free assay; competition with immobilised ligand; 1 µM): 100%
O=c1cc(-c2cccc3c2Sc2ccccc2S3)oc(N2CCOCC2)c1  remaining activity (enzyme activity; inhibitor; 0.5 µM): 88.6%
CNCc1ccc(-c2cc(-c3nc(-c4ccc(S(=O)(=O)C(C)C)cc4)cnc3N)on2)cc1  inhibition (enzyme activity; inhibitor; 2 µM): 27%
CC/C(=N\NC(=O)NCc1cccc(O)c1)c1ccc(O)c(C)c1O  inhibition (enzyme activity; inhibitor; 0.1 µM): 0.5%
C#Cc1cccc(Nc2ncnc3cc(OCCOC)c(OCCOC)cc23)c1  remaining signal (cell-free assay; 0.5 µM): 94.7%
CC(=O)Nc1c(C(C)=O)c(=O)n(C)c2nc(-c3ccc(Cl)cc3Cl)c(-c3ccc(Cl)cc3)cc12  remaining binding (cell-free assay; competition with immobilised ligand; 1 µM): 100%
O=C1Nc2ccc(Cl)cc2C1=Cc1cc(Cl)c(O)c(Cl)c1  remaining signal (cell-free assay; 0.5 µM): 73%
Cn1cnc(Br)c1C1=CN(c2ncnc3[nH]cnc23)CCS1  inhibition (enzyme activity; inhibitor; radiometric; 50 nM): 21.6%
COc1cc2ncnc(Nc3ccc(F)c(Cl)c3)c2cc1OCCCN1CCOCC1  remaining signal (cell-free assay; 0.5 µM): 92.2%
O=C(Nc1cnn(-c2csc(C(=O)NC3COC3)c2)c1)Nc1c(F)cccc1Cl  remaining activity (enzyme activity; inhibitor; 5 µM): 90.3%
COc1cc(OC)c(C=C2C(O)=Nc3ccccc32)c(OC)c1  remaining signal (cell-free assay; inhibitor; 0.5 µM): 100%
CNC(=O)c1cc(Oc2ccc(NC(=O)Nc3ccc(Cl)c(C(F)(F)F)c3)cc2)ccn1  inhibition (enzyme activity; inhibitor; 10 µM): 44%
COc1cccc(CNC(=O)c2nc3scc(COCc4ccc(C(=O)O)cc4)c3c(=O)[nH]2)c1  remaining binding (cell-free assay; competition with immobilised ligand; 1 µM): 81.1%
Cc1cc(NC(=O)c2cccc3cc(-c4cccc5[nH]nc(N)c45)ccc23)ccc1F  activity vs control (enzyme activity; inhibitor; 0.1 µM): 88%
O=C(Nc1cnn(-c2csc(C(=O)NC3COC3)c2)c1)Nc1ccccc1Cl  remaining activity (enzyme activity; inhibitor; 5 µM): 97.8%
Nc1ncnc2occ(-c3ccc(NC(=O)Nc4cc(C(F)(F)F)ccc4F)cc3)c12  remaining activity (enzyme activity; inhibitor; 20 µM): 2.8%
CCN(CC)CCNC(=O)c1c(C)[nH]c(/C=C2\C(=O)Nc3ccc(F)cc32)c1C  inhibition (enzyme activity; inhibitor; 0.3 µM): 35%
COc1cc(Cl)c(C(=O)N[C@@H](CN[C@H]2CC[C@@H](N)CC2)Cc2ccc(C#N)cc2)cc1-c1ccc(CN[C@H](C)c2ccc(C)cc2)o1  remaining activity (enzyme activity; inhibitor; 1 µM): 104%
c1ccc(CNc2nc(N3CCOc4ccccc43)nc3c2CCCC3)cc1  inhibition (target engagement in cells; inhibitor; chemoproteomics; 20 mM): -18%
CN(C(=O)c1ccccc1)c1cc(N(C)c2ccc3c(c2)CCc2ccc(C(=O)NCCN4CCOCC4)cc2C3=O)ccc1F  remaining binding (cell-free assay; competition with immobilised ligand; 1 µM): 61%
COc1cc2ncnc(Nc3ccc(Oc4ccccc4)cc3C)c2cc1OC  inhibition (enzyme activity; inhibitor; 1 µM): 83%
C=CC(=O)Nc1cc(Nc2nccc(Nc3cc(Cl)c(F)cc3C(C)(C)O)n2)c(OC)cc1N1CC[C@@H](N(C)C)C1  inhibition (enzyme activity; inhibitor; 1 µM): 23%
CCc1ccccc1C(=O)Nc1n[nH]c2c(C)c(F)c(C3C(C#N)=C(C)N(C)C(C)=C3C#N)cc12  remaining binding (cell-free assay; competition with immobilised ligand; 1 µM): 100%
COc1cccc2c(NCc3ccccc3)nc(-n3c(N)nc4ccccc43)nc12  inhibition (target engagement in cells; inhibitor; chemoproteomics; 20 mM): -15.9%
Cc1cc(NC(=O)c2cccc(S(F)(F)(F)(F)F)c2)cc(-n2ccn3nc(-c4cccnc4)cc23)c1  remaining binding (cell-free assay; competition with immobilised ligand; 1 µM): 81.3%
CC(C)(C)c1nc2c(s1)c1nc(N)ncc1c1ccc(NS(=O)(=O)c3c(F)cccc3F)c(F)c12  remaining activity (enzyme activity; inhibitor; radiometric; 1 µM): 97%
COc1cc(Nc2c(C#N)cnc3cc(OCCCN4CCN(C)CC4)c(OC)cc23)c(Cl)cc1Cl  remaining signal (cell-free assay; 0.5 µM): 29.4%
CNC(=O)Nc1ccc2c(c1)CC[C@@]21OC(=O)N(CC(=O)N(Cc2ccc(F)cc2)[C@@H](C)C(F)(F)F)C1=O  remaining binding (cell-free assay; competition with immobilised ligand; 1 µM): 100%
Cc1ccc(NC(=O)c2ccc(C)c(C(F)(F)F)c2)cc1C#Cc1nn(C2CCC(O)CC2)c2ncnc(N)c12 (stereo not shown)  remaining signal (cell-free assay; 10 µM): 0%
CN([C@@H]1CCc2c(CC(=O)O)c3cc(S(C)(=O)=O)ccc3n2C1)S(=O)(=O)c1ccc(F)cc1  remaining binding (cell-free assay; competition with immobilised ligand; 1 µM): 99%
Cc1cnc(NC2CCOCC2)nc1-n1cnc(C(=O)NC(CN)c2cc(F)cc(Cl)c2)c1 (stereo not shown)  remaining activity (enzyme activity; inhibitor; radiometric; 1 µM): 100%
